Experiments:
[1] = tested on: Human immunodeficiency virus 1; assay: Inhibitory concentration required to inhibit HIV-induced cytopathicity in CEM-4 cells by 50% based in the MTT assay; Not active; assay type: functional, organism-based
E6SM = assay: Minimum cytotoxic concentration required to cause a microscopically detectable alteration of normal cell morphology in E6SM cells; assay type: functional, Homo sapiens
Summary of the method: (§1)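 Uninfected E6SM, HeLa or Vero cells were exposed to compound and examined by microscopy. MCC is the lowest concentration causing a detectable alteration of normal cell morphology.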

Vaccinia virus = assay: Concentration required to inhibit Vaccinia induced cytopathicity in E6SM cells by 50%; assay type: functional, organism-based; conditions: Orthopoxvirus vaccinia
[2] = tested on: Vesicular stomatitis virus; assay: Concentration required to inhibit vesicular stomatitis induced cytopathicity in E6SM cells by 50%; assay type: functional, organism-based
HEL = assay: Minimum cytotoxic concentration required to cause a microscopically detectable alteration of normal cell morphology in HEL cells; assay type: functional, Homo sapiens
Human betaherpesvirus 5 [3] = assay: Concentration required to inhibit HCMV(AD169) induced cytopathicity in HEL cells by 50%; assay type: functional, organism-based; conditions: Human betaherpesvirus 5, HEL
Summary of the method: (§2)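 Virus was added to the cell monolayers in the presence of compound. Incubation continued until the viral cytopathic effect was scored. IC50 is the concentration that reduced virus-induced cytopathicity by 50%.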

Human betaherpesvirus 5 [4] = assay: Concentration required to inhibit HCMV(Davis) induced cytopathicity in HEL cells by 50%; assay type: functional, organism-based; conditions: Human betaherpesvirus 5, HEL; summary of the method: as §2
HeLa = assay: Minimum cytotoxic concentration required to cause a microscopically detectable alteration of normal cell morphology in HeLa cells; assay type: functional, Homo sapiens; summary of the method: as §1
Coxsackievirus = assay: Concentration required to inhibit Coxsackie induced cytopathicity in HeLa cells by 50%; assay type: functional, organism-based; summary of the method: as §2
Poliovirus 1 = assay: Concentration required to inhibit Polio-1 induced cytopathicity in HeLa cells by 50%; assay type: functional, organism-based; conditions: Enterovirus C
[5] = tested on: Human immunodeficiency virus 1; assay: Concentration required to inhibit by 50% syncytium formation between MOLT-4 cells and HIV-1(IIIB); assay type: functional, organism-based; conditions: Human immunodeficiency virus 1, MOLT-4
Summary of the method: (§3)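 Uninfected MOLT-4 cells were co-cultured with HUT-78 cells chronically infected with HIV-1 (IIIB) or HIV-2 (ROD), in the presence of compound. The end point was syncytium formation, and IC50 is the concentration giving 50% inhibition. Values are means of two separate experiments.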

MT4 = assay: Concentration required to reduce the viability of mock-infected MT-4 cells by 50%; assay type: functional; conditions: Homo sapiens
Summary of the method: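 Mock-infected MT-4 cells were exposed to compound. CC50 is the concentration that reduced cell viability by 50%. Values are means of two separate experiments.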

[6] = tested on: Human immunodeficiency virus 1; assay: Concentration required to inhibit HIV-1 induced cytopathicity in MT-4 cells by 50%; assay type: functional, organism-based; conditions: Human immunodeficiency virus 1, MT4
Summary of the method: (§4)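 MT-4 cells were infected with HIV-1 (strain HTLV-IIIB/LAI) or HIV-2 (strain LAV-2 ROD) and exposed to compound. IC50 is the concentration that inhibited HIV-induced cytopathicity by 50%. Values are means of two separate experiments.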

[7] = tested on: Human immunodeficiency virus 2; assay: Concentration required to inhibit HIV-2 induced cytopathicity in MT-4 cells by 50%; assay type: functional, organism-based; conditions: Human immunodeficiency virus 2, MT4; summary of the method: as §4
[8] = tested on: Human immunodeficiency virus 2; assay: Concentration required to inhibit by 50% syncytium formation between MOLT-4 cells and HIV-2 (ROD) infected HUT-78 cells; assay type: functional, organism-based; conditions: Human immunodeficiency virus 2, MOLT-4; summary of the method: as §3
Vero = assay: Minimum cytotoxic concentration required to cause a microscopically detectable alteration of normal cell morphology in Vero cells; assay type: functional, Chlorocebus sabaeus; summary of the method: as §1
Junin virus = assay: Concentration required to inhibit Junin induced cytopathicity in Vero cells by 50%; assay type: functional, organism-based; conditions: Mammarenavirus juninense
Sindbis virus = assay: Concentration required to inhibit Sindbis induced cytopathicity in Vero cells by 50%; assay type: functional, organism-based; summary of the method: as §2
Tacaribe virus = assay: Concentration required to inhibit Tacaribe induced cytopathicity in Vero cells by 50%; assay type: functional, cell-based; conditions: Mammarenavirus tacaribeense
Human respirovirus 3 = assay: Concentration required to inhibit parainfluenza-3 induced cytopathicity in Vero cells by 50%; assay type: functional, organism-based; conditions: Human respirovirus 3, Vero; summary of the method: as §2
[9] = tested on: Mammalian orthoreovirus 1; assay: Concentration required to inhibit reovirus-1 induced cytopathicity in Vero cells by 50%; assay type: functional, organism-based; conditions: Mammalian orthoreovirus 1, Vero; summary of the method: as §2
Semliki Forest virus = assay: Concentration required to inhibit forest induced cytopathicity in Vero cells by 50%; assay type: functional, organism-based; summary of the method: as §2
CEM-4 = assay: Cytotoxic concentration required to reduce the viability of uninfected cells by 50% after 5 days of incubation in the presence on CEM-4 cells.; assay type: functional; conditions: Homo sapiens, CEM-4, 120 h
Summary of the method: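 Uninfected CEM-4 cells were incubated with compound for 5 days. CC50 is the concentration that reduced viability by 50%. Values average at least two separate experiments.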

Human alphaherpesvirus 2 = assay: Concentration required to inhibit HSV-2(G) induced cytopathicity in E6SM cells by 50%; conditions: Human alphaherpesvirus 2, E6SM
Human alphaherpesvirus 1 [10] = assay: Concentration required to inhibit HSV-1(KOS) induced cytopathicity in E6SM cells by 50%; conditions: Human alphaherpesvirus 1, E6SM
Human alphaherpesvirus 1 [11] = assay: Concentration required to inhibit HSV-1 TK-(B2006) induced cytopathicity in E6SM cells by 50%; conditions: Human alphaherpesvirus 1, E6SM
[12] = tested on: Human immunodeficiency virus 1; assay: Inhibitory concentration required to inhibit HIV-induced cytopathicity in CEM-4 cells by 50% based in the MTT assay; assay type: functional, organism-based; conditions: Human immunodeficiency virus 1, CEM-4

Structure (SMILES)	MMC (E6SM) [µg/mL]	IC50 (Vaccinia virus) [µg/mL]	IC50 [2] [µg/mL]	MMC (HEL) [µg/mL]	IC50 (Human betaherpesvirus 5 [3]) [µg/mL]	IC50 (Human betaherpesvirus 5 [4]) [µg/mL]	MMC (HeLa) [µg/mL]	IC50 (Coxsackievirus) [µg/mL]	IC50 (Poliovirus 1) [µg/mL]	IC50 [5] [µg/mL]	CC50 (MT4) [µg/mL]	IC50 [6] [µg/mL]	IC50 [7] [µg/mL]	IC50 [8] [µg/mL]	MMC (Vero) [µg/mL]	IC50 (Junin virus) [µg/mL]	IC50 (Sindbis virus) [µg/mL]	IC50 (Tacaribe virus) [µg/mL]	IC50 (Human respirovirus 3) [µg/mL]	IC50 [9] [µg/mL]	also measured
CCCCCCCCCCCCSCCCCCCCCCCCCC(=O)NCCCCCCCCCCC(=O)NCCC(=O)[O-].[Na+]	>200	> 200	> 200	>50	25	20	>200	> 200	> 200	10	> 250	3	12	10	>200	43	> 200	50	> 200	> 200	IC50 [1]: Not Active; IC50 (Semliki Forest virus): > 200 µg/mL; CC50 (CEM-4): 42 µg/mL; IC50 (Human alphaherpesvirus 2): 20 µg/mL; IC50 (Human alphaherpesvirus 1 [10]): 20 µg/mL; IC50 (Human alphaherpesvirus 1 [11]): 20 µg/mL
CCCCCCCCCCCCSCCCCCCCCCCC(=O)N(C)CCCCCCCCCCC(=O)[O-].[Na+]	>400	> 200	> 200	>50	> 50	> 50	>200	> 200	> 200	150	128	28	70	150	>200	> 50	> 200	> 50	> 200	> 200	IC50 [1]: Not Active; IC50 (Semliki Forest virus): > 200 µg/mL; CC50 (CEM-4): > 200 µg/mL; IC50 (Human alphaherpesvirus 2): 70 µg/mL; IC50 (Human alphaherpesvirus 1 [10]): > 200 µg/mL; IC50 (Human alphaherpesvirus 1 [11]): > 200 µg/mL
CCCCCCCCCCCCSCCCCCCCCCCCCC(=O)NCCCCCCCCCCC(=O)[O-].[Na+]	>200	> 200	> 200	>50	> 50	35	>200	> 200	> 200	50	136	20	47	150	>200	> 50	> 200	> 50	> 200	> 200	IC50 [1]: Not Active; IC50 (Semliki Forest virus): > 200 µg/mL; CC50 (CEM-4): 37 µg/mL; IC50 (Human alphaherpesvirus 2): > 200 µg/mL; IC50 (Human alphaherpesvirus 1 [10]): > 200 µg/mL; IC50 (Human alphaherpesvirus 1 [11]): > 200 µg/mL
CCCCCCCCCCCCSCCCCCCCCCCCCCCCCCCCCCCCCCCCCCCCCCCCCCCCCCCCCCCCCCCC(=O)N(CC)CCCCCCCCCCC(=O)NC(CCC(=O)[O-])C(=O)O.[Na+] (stereo not given)	100	> 40	> 40	>50	10	5	>200	> 200	> 200	6	> 250	0.1	7	30	>40	> 50	> 10	> 50	> 10	> 10	IC50 [12]: 1 µg/mL; IC50 (Semliki Forest virus): > 10 µg/mL; CC50 (CEM-4): > 300 µg/mL; IC50 (Human alphaherpesvirus 2): > 40 µg/mL; IC50 (Human alphaherpesvirus 1 [10]): 20 µg/mL; IC50 (Human alphaherpesvirus 1 [11]): 40 µg/mL
CCCCCCCCCCCCSCCCCCCCCCCCCCCCCCCCCCCCCCCCCCCCCC(=O)N(CC)CCCCCCCCCCC(=O)[O-].[Na+]	100	> 40	> 40	>50	9	9	>200	> 200	> 200	30	30	> 16	> 29	50	>200	20	> 200	> 20	> 200	> 200	IC50 [12]: > 11 µg/mL; IC50 (Semliki Forest virus): > 200 µg/mL; CC50 (CEM-4): 27 µg/mL; IC50 (Human alphaherpesvirus 2): 20 µg/mL; IC50 (Human alphaherpesvirus 1 [10]): > 40 µg/mL; IC50 (Human alphaherpesvirus 1 [11]): > 200 µg/mL

From ChEMBL document CHEMBL1130289, “Polyanion inhibitors of human immunodeficiency virus and other viruses. 5. Telomerized anionic surfactants derived from amino acids” (J Med Chem, 1997)
